Compound activity: PubChem BioAssay, several laboratories
M1 agonist – activates the M1 muscarinic receptor; CHO-M1 cells, Fluo-4 calcium fluorescence, agonist mode; stronger effect = higher value; B-score at 10 µM; 64,000 compounds, 3% hits;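 active = fluorescence rise, raw or as B-score row- and column-corrected plate score, outside the 99.7% band of its plate's samples, either direction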
M1 antagonist – M1 muscarinic receptor (rat) antagonism; P08482; CHO-M1 cells, Fluo-4 calcium, ACh EC80 antagonist mode; stronger effect = lower value; B-score at 10 µM; 64,000 compounds, 3.4% hits; AID 628;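 active = calcium fluorescence response, raw or row-and-column corrected B-score, differing from the plate sample mean either way at a set confidence level, mostly lower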
Jurkat tox 60K – cytotoxic compounds reducing Jurkat cell viability; Jurkat E6.1 viability, ATP luminescence, 48 h; inhibition, % at 4 µM; 56,000 compounds, 1.2% hits; AID 463;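 active = inhibition above the mean inhibition of all tested compounds plus 3 SD, cut at about 28% in these data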
S1P1 ag pot – agonists and agonism potentiators of human S1P1 receptor; activation, % at 9.5 µM; S1P1 CRE-bla cells, forskolin, beta-lactamase FRET, potentiator mode; S1P1 agonist co-added at EC20, 2 nM; 100% = saturating reference agonist, 0% = basal; 56,000 compounds, 0.57% hits; P21453;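 active = activation above a cutoff set at the mean activation of all tested compounds plus 3 SD, cut at about 54% in these data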;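 note: forskolin at 4 µM as EC80 and the EC20 agonist is SEW2871; 100% = SEW2871 at its EC100 plus forskolin at EC80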
Target sequence (P21453 whole entry, looked up): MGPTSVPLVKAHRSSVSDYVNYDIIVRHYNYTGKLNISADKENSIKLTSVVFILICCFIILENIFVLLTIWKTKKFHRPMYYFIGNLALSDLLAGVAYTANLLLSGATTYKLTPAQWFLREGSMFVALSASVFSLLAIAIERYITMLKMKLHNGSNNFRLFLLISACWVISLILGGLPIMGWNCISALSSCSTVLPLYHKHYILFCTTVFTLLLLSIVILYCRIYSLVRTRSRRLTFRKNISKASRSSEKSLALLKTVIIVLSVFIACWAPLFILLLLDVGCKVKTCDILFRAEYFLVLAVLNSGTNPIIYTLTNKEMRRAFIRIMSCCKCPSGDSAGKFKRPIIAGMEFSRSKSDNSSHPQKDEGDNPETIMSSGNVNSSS
S1P3 ag – S1P3 (human) receptor agonism. Q99500. S1P3 NFAT-BLA reporter cells, FRET ratio; relative to 1 µM S1P, basal subtracted. activation, % at 4.5 µM. 60,000 compounds, 0.1% hits;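 active = activation above the screen-wide mean plus 3 SD, cut at about 4.5% in these data, passing the limit was not always enough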
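material = human S1P3 NFAT-BLA reporter CHO cells | schedule = 4 h compound at 37 °C, 2 h substrate at RT | measured by = fluorescent BLA substrate, ex 405 nm, em 460/535 nm ratio | controls = 1 µM S1P reference | replication = primary once, confirmation triplicate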
JNK3 inh – inhibitors of human JNK3 kinase; P53779; purified JNK3 kinase activity, HTS; inhibition, % at 8 µM; 60,000 compounds, 0.61% hits; AID 746; in the data active = inhibition above about 17%;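 note: 0% = DMSO and 100% = reference inhibitor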
An asterisk follows results filed as active; / = no result given. The list is not random: actives were taken first. Their share in the collection is about 7.4%.

SMILES	M1 agonist	M1 antagonist	Jurkat tox 60K	S1P1 ag pot	S1P3 ag	JNK3 inh
COc1ccc(NC(=O)c2ccc(COc3ccccc3Br)o2)cc1OC	-0.154	-0.398	0.3	0.0	-0.3	6.4
Cc1cccc(NC(=O)Cn2cnc3ccc(S(=O)(=O)N4CCC(C)CC4)cc3c2=O)n1	/	/	1.7	-21.7	-0.4	4.4
CCN(CC)c1nc(N)c2c(N)nc3c(c2c1C#N)CC(c1ccccc1)O3 (stereo not drawn)	-0.531	2.16*	3.9	-50.1	-0.6	-4.5
c1ccc(Cn2nnc3c(N4CCN(Cc5ccc6c(c5)OCO6)CC4)ncnc32)cc1	0.00929	-1.17	-8.4	20.4	0.1	-1.9
CCCCCn1c(SCC#N)nc2cc(C(=O)NC3CCCCC3)ccc2c1=O	-0.412	0.405	11.9	-7.3	-0.7	-0.5
O=C(C1CCN(c2nnc(N3CCCC3=O)s2)CC1)N1CCN(Cc2ccc3c(c2)OCO3)CC1	-1.44	-0.31	6.6	-16.0	-1.1	2.9
CCOc1ccc(-n2nc(C(=O)N3CCOCC3)c3ccccc3c2=O)cc1	0.951	0.449	-3.9	-26.1	0.2	-1.5
COc1ccc(C)cc1NC(=O)c1nnn(CCc2ccccc2)c1N	0.525	0.246	-5.7	19.0	0.3	7.7
CC(C(=O)NC1CCCC1)N(C(=O)c1snc(C(N)=O)c1N)c1ccc2c(c1)OCCO2 (stereo not drawn)	0.794	0.279	2.3	-20.3	0.1	0.1
Cc1cc(C)c(S(=O)(=O)Nc2ccc[nH]c2=O)c(C)c1	0.271	0.092	6.2	/	0.9	-6.8
CCCc1cc(=O)n2c(nc3ccccc32)[nH]1	0.0767	-0.91	-3.1	/	0.1	27.6*
COc1cc(NC(=O)c2ccc(COc3ccccc3Br)o2)cc(OC)c1OC	-0.00612	-0.236	7.3	15.5	-1.2	20.1*
CCn1c(C)csc1=NC(=O)c1ccccc1O	-0.027	-0.226	17.6	-7.4	-0.9	22.7*
O=C(Nc1nc2c(s1)CCCC2)c1cc2n(n1)C(C(F)(F)F)CC(C1CC1)N2 (stereo not drawn)	-0.662	-0.119	7.7	106.8*	-0.3	-2.0
COc1ccc(C2C(C(=O)NCc3ccco3)CCC(=O)N2c2ccc(OC)cc2)cc1 (stereo not drawn)	-0.337	0.583	3.4	-21.3	-1.0	17.3*
CCOC(=O)c1[nH]c(C)c(C(=O)Nc2ccc(C)cc2C)c1C	0.0264	-0.252	92.8*	24.9	-0.7	-2.2
CCOC(=O)Nc1ccc2c(c1)N(C(=O)CCN1CCN3CCCC3C1)c1ccccc1CC2 (stereo not drawn)	/	/	-0.6	-16.7	1.4	-4.2
C=CCn1c(SCC(=O)Nc2ccc3c(c2)OCO3)nnc1-c1ccccc1O	-3.02	0.129	-5.5	/	-0.8	-2.4
Cc1cc(C)c2c(n1)nn1c(NCCCn3ccnc3)cc(C)nc21	0.257	-3.26*	-6.8	-8.3	0.3	-0.3
CCCn1c2c(c(O)c(C(=O)Nc3ccccc3)c1=O)CCCC2	0.273	-0.149	2.6	-4.5	-1.0	-4.5
O=C(Nc1ccc(Cl)cn1)c1cccc(F)c1	-0.0546	0.0463	84.8*	7.7	-1.5	8.4
Cc1c(C(=O)N2CCCCC2)oc2ccc(S(=O)(=O)N3CC(C)CC(C)C3)cc12 (stereo not drawn)	1.96	-0.981	32.2*	54.6	-0.8	2.3
O=C(C1CCC1)N1CCc2cc(S(=O)(=O)Nc3ccc4c(c3)OCCO4)ccc21	-0.637	0.117	25.9	114.8*	-0.7	3.9
O=C(Nc1ccc(S(=O)(=O)N2CCc3ccccc32)cc1)c1ccco1	-0.135	-0.398	11.1	18.3	-0.6	1.6
CCOC(=O)CSc1nc2ccccc2c(=O)n1CCCCCC(=O)NCc1ccco1	0.701	-1.15	-3.8	19.5	-0.8	23.1*
SMILES	M1 agonist	M1 antagonist	Jurkat tox 60K	S1P1 ag pot	S1P3 ag	JNK3 inh
COc1cccc2c(=O)c(C(=O)NCc3cccs3)c[nH]c12	0.812	0.272	2.0	8.1	-0.4	37.3*
CNC(=O)c1[nH]cnc1C(=O)Nc1cccc(OC)c1	-0.328	0.167	1.3	-18.7	0.1	17.9*
COC(=O)C1=C(C)N(CC2CCCO2)C(=O)C1 (stereo not drawn)	-0.0878	-0.0979	-1.5	-15.6	-1.0	-3.9
CCSc1ccc2nnc(-c3ccc(F)cc3)n2n1	1.01	0.749	5.5	11.8	-0.3	0.3
CC(C)Oc1ccccc1C1CC(=O)Nc2cc3c(cc21)OCCO3 (stereo not drawn)	1.54	0.479	98.3*	-23.9	-2.3	2.5
Cn1c(=O)oc2cc(S(=O)(=O)N3CCCc4ccccc43)ccc21	-0.247	-1.22	91.4*	19.3	-0.9	-1.2
CCOc1ccc(N(CC(=O)Nc2ccccc2C)S(=O)(=O)c2c(C)noc2C)cc1	-0.0735	-0.104	91.0*	1.3	-1.8	-1.8
CS(=O)c1nc(-c2ccc(Br)cc2)cc(-c2ccccc2)c1C#N (stereo not drawn)	0.145	0.127	100.1*	-29.7	-0.8	-3.3
CC1(C)NC(=O)N(c2ccccc2Cl)C1(C)NO (stereo not drawn)	-0.838	-0.294	2.5	-7.9	-0.6	-4.3
CC(=O)c1cc2c(cc1NS(=O)(=O)c1ccc3c(c1)OCCO3)OCO2	-0.597	-0.856	-5.3	12.3	-0.6	-0.5
c1ccc2nc(-c3nc4ccccc4[nH]3)ccc2c1	0.546	0.0723	20.1	2.1	-1.3	4.2
COc1ccc(C)cc1NC(=O)c1cnc2sccn2c1=O	1.23	0.0752	-3.4	-4.2	-0.2	-3.2
COC(=O)c1[nH]c2c(c1C)C(=O)CC(c1cc(OC)ccc1OC)C2 (stereo not drawn)	-0.142	-0.129	82.5*	-3.9	-0.9	0.1
Cc1cc2c(s1)c1cnn(CC(=O)NCCc3ccccc3)c(=O)c1n2C	0.00528	3.06*	/	/	/	/
CCN(CC)c1ccc(NC(=O)C2CCCN(S(=O)(=O)c3cnc[nH]3)C2)c(C)c1 (stereo not drawn)	-0.00729	-0.748	-4.1	-10.2	0.2	-9.9
CCOC(=O)N1CCc2c(sc(NC(=O)c3ccc(Cl)s3)c2C(N)=O)C1	5.26*	-0.042	12.7	50.0	-0.5	8.4
CCCCc1c(O)n2c(nc3ccccc32)[nH]c1=O	-0.769	0.378	-0.3	-0.8	-0.7	2.8
COc1ccccc1N1CCN(CC(=O)Nc2cc(C)nn2-c2nc(C)cc(C)n2)CC1	3.41*	-0.0283	/	/	/	/
CCc1ccc(Cn2nnc(C(=O)Nc3cccc(C)c3)c2N)cc1	-0.15	0.149	6.0	7.9	-0.2	-0.8
Cc1cc(C(=O)N2CCN(c3cccc(Cl)c3)CC2)c(C)o1	-0.74	-2.45	74.8*	8.3	-0.6	-2.9
O=C(Cn1c(=O)sc2ccccc21)Nc1ccccc1C(=O)O	-0.497	-0.923	/	/	/	/
OCCN1CCN(c2nc(-c3ccccc3)c3cc(Cl)ccc3n2)CC1	0.0229	-0.798	2.6	-40.7	4.6*	-1.7
CCOc1ccccc1NC(=O)CN(c1ccc(OC)cc1)S(=O)(=O)c1c(C)noc1C	0.478	-0.0354	93.3*	-1.2	-1.3	0.7
O=C(O)CCCNc1cc(N2CCC3(CC2)OCCO3)c2noc3c2c1C(=O)c1ccccc1-3	6.19*	0.416	-2.1	-38.8	-0.2	8.3
Cc1nnc(SCC(=O)Nc2ccc(Br)cn2)[nH]c1=O	0.198	0.999*	4.5	0.1	-0.7	-1.3
